Experimental data as given in article PMC3863817 (Scientific Reports, 2013).

How the values were obtained:
COS7 cells = test: Measurement of cellular ATP levels; format: cell-based, African green monkey; conditions: positive control, 1 μM for 4 h
In short: (§1)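 Cells plated at 2 × 10^5 per well and grown 1 day. They were exposed to 20 μM test compound for 4, 8, 16 or 24 h, or to rotenone (1 μM, 4 h) as positive control, at 37°C. KB cells were in folic acid-depleted RPMI-1640 and COS7 in DMEM, each with 10% FBS. Harvested cells were lysed in 1% TCA/4 mM EDTA for 20 min on ice, then Tris (pH 7.4). ATP was read with a bioluminescent kit on a chemiluminometer.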

KB cells = test: Measurement of cellular ATP levels; format: cell-based, human; conditions: positive control, 1 μM for 4 h
In short: as §1

Question: Which “Cellular ATP level, in words” value (COS7 cells) does the source give for `C=C(C)[C@H]1Cc2c(ccc3c2O[C@@H]2COc4cc(OC)c(OC)cc4[C@@H]2C3=O)O1` [rotenone] here?
Answer: induce a decrease in cellular ATP level

Question: What about the “Cellular ATP level, in words” value (KB cells) of the same molecule?
Answer: induce a decrease in cellular ATP level
